In the library only some 3.5% were active in any assay of this set; here they are far more common.
RGS4 block: human RGS4 inhibition; P49798; HEK293 M3R/RGS4 inducible, Fluo-4 calcium flux; hits give high values; triggered by carbachol at its EC20; B-score at 10 µM; 0.45% of 310,000 active; AID 463165;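 active means B-score, a plate-corrected calcium signal, over three deviations above library mean, with baseline fluorescence within five deviations of library mean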;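 further: RGS4 expression induced by doxycycline in cells with stable M3 receptor; B-score is computed from the integrated fluorescence ratio over baseline after carbachol; higher B-score means a larger calcium signal and so more RGS4 inhibition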
MrgX1 ag: agonists of human MrgX1 receptor. Q96LB2. MrgX1-HEK293 cells, Fluo-4 calcium fluorescence, agonist mode; hits give high values. B-score at 10 µM. 0.44% of 310,000 active. AID 588627;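 active means calcium response B-score plate-corrected fluorescence ratio at least 3 library SD, with starting fluorescence B-score inside 5 SD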
Target sequence (Q96LB2 whole entry, looked up): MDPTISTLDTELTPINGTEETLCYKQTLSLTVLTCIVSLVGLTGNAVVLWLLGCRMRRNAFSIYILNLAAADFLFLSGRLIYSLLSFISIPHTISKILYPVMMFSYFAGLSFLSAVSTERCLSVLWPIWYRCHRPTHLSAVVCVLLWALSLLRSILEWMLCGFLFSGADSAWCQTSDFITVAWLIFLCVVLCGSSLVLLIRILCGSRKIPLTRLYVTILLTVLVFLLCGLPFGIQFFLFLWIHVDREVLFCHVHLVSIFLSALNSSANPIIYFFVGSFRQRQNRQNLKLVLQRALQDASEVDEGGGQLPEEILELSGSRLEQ
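Material: MrgX1-expressing HEK293 cells; input: 15,000 cells per well; doses: test compound given as first of three sequential additions; schedule: overnight plating before 1 h dye loading; technique: Fluo-4 NW calcium-flux fluorescence, kinetic read; evaluation: baseline-normalised fluorescence change ratio, B-scored; control set: plate-wise positive and negative controls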
MrgX1 allo act: human MrgX1 positive allosteric modulation, primary screen; Q96LB2; MrgX1-HEK293, Fluo-4 calcium flux, FDSS; hits give high values; B-score at 10 µM; 0.63% of 310,000 active;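 active means plate-corrected calcium response at least 3 library SD above typical, normal starting fluorescence, not activating the receptor alone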;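 further: compound read alongside a low EC10 to EC30 dose of BAM8-22 agonist; peak minus trough fluorescence over baseline measured at the second addition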
RGS4 act: potentiators or activators of RGS4; HEK293 M3R/inducible RGS4, carbachol calcium flux Fluo4; hits give low values; B-score at 10 µM; 0.92% of 310,000 active; AID 463111;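 active means B-score of the integrated calcium signal more than 4 SD below the library mean, with starting fluorescence not abnormally high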;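 further: negative B-score means reduced calcium response which marks RGS4 activation or potentiation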
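test system = HEK293 cells with stable M3R and inducible RGS4 | schedule = recording 10 s baseline at 1 Hz, 100 s post-agonist | technique = Fluo4-AM (2 µM) calcium-flux fluorescence, kinetic read | measure = Agonist-evoked peak-minus-minimum fluorescence over baseline, integrated ratio, B score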
MrgX1 antagonist: human MrgX1 receptor antagonism, primary screen; Q96LB2; MRGX1-HEK293 calcium flux, Fluo-4, BAM8-22 antagonism; hits give low values; B-score at 10 µM; 1.3% of 310,000 active; AID 588676;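 active means calcium-response B-score plate-corrected more than 3 library SD below zero, starting fluorescence within 5 deviations, no agonist response on first addition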;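 further: peak minus trough fluorescence over baseline after final BAM8-22 challenge near maximal dose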
* = called active by the depositor; i = inactive; . = no result shown.

SMILES | RGS4 block | MrgX1 ag | MrgX1 allo act | RGS4 act | MrgX1 antagonist
CC/C(=C\c1oc2cc3ccccc3cc2[n+]1CC)Nc1ccccc1 | i | 27* | i | i | i
COc1cc(/C=C2/N=C(c3ccccc3)OC2=O)c(F)cc1OCc1ccccc1 | i | i | i | i | -4.9*
CC1CC(C)CN(C(=O)c2ccccc2Nc2ccc(SC(F)F)cc2)C1 (stereo unspecified) | i | i | i | -7.4* | i
CC(C)(C)C(=O)Nc1cc(NC(=O)C(C)(C)C)cc(C(=O)NNC(=O)c2ccncc2)c1 | i | i | i | i | i
Cc1ccc(NC(=O)c2cc(C(=O)Nc3ccc(C)cc3)n(C)n2)cc1 | i | i | i | i | i
Cc1nc2ccccn2c1C(=O)N/N=C/c1ccccc1 | i | i | i | i | i
CCOC(=O)N1CCN(S(=O)(=O)c2ccc(C(=O)N(CCCN(C)C)c3nc4c(C)c(C)ccc4s3)cc2)CC1 | i | i | i | i | i
FC(F)(F)c1ccccc1-n1c(-c2ccco2)n[nH]c1=S | i | i | i | i | i
COc1cccc(OC)c1C(=O)NC(=S)N1CCCCC1c1cccnc1 (stereo unspecified) | i | i | i | i | i
COc1ccc(N/C(=C(/C(Cl)=C(Cl)Cl)[N+](=O)[O-])n2nnc3ccccc32)cc1 | i | i | i | i | i
Cn1nc(C(F)(F)F)c(-c2ccc(F)cc2)c1NC(=O)Nc1ccc(F)cc1 | i | i | i | i | -5.4*
CCOC(=O)c1cnc(Nc2nc3ccccc3o2)nc1CSc1ncccn1 | i | i | i | i | -5.6*
Cc1ccc(-c2ccc(/C=N\NC(=O)c3cc4c(ccc5ccccc54)o3)o2)cc1[N+](=O)[O-] | i | i | i | i | i
COc1ccccc1N(CC(=O)Nc1c(C)n(C)n(-c2ccccc2)c1=O)S(=O)(=O)c1ccc(C)cc1 | i | i | i | i | -5.5*
CN(Cc1ccccc1F)c1nc(-c2cccnc2)nc2ccccc12 | i | i | i | -14* | i
Cc1ccc(-c2nn(-c3ccccc3)cc2/C=C2\SC(=S)N(CC(=O)O)C2=O)cc1 | i | i | i | i | i
CC1CN(C(=S)Nc2cccc(Cl)c2Cl)CC(C)O1 (stereo unspecified) | i | i | i | i | i
Cc1c(CCC(=O)NCCCn2ccnc2)c(=O)oc2cc3occ(C(C)(C)C)c3cc12 | i | i | i | -7.3* | i
CCCCOc1ccccc1C(=O)NNC(=S)NC(=O)c1ccccc1[N+](=O)[O-] | i | i | i | i | -5.8*
COCCNCCCCOc1ccccc1-c1ccccc1 | i | i | i | i | -5.2*
COc1cc([N+](=O)[O-])ccc1NC(=O)COC(=O)C=C(C)C | i | i | i | i | i
Cn1c(=O)c2sccc2n2c(CCCC(=O)NCc3ccc(F)cc3)nnc12 | i | i | i | i | i
CCNC(=S)N/N=C/c1ccc(OCc2ccc(C(=O)OC)cc2)cc1 | i | i | i | i | -4.7*
COc1cccc(OC(=O)c2cc3ccccc3oc2=O)c1 | i | i | i | i | -5*
COC(=O)c1ccccc1NC(=O)CN1CCN(C23CC4CC(CC(C4)C2)C3)CC1 | i | i | i | -8* | i
SMILES | RGS4 block | MrgX1 ag | MrgX1 allo act | RGS4 act | MrgX1 antagonist
O=C(CCCCCNc1nc(=S)[nH]c2ccccc12)NCCc1ccc(Cl)cc1 | i | i | 9.7* | i | i
CC(C)Oc1cccc(-c2cc(C(=O)N3CCN(c4ncccn4)CC3)c3ccccc3n2)c1 | i | i | i | -7.4* | i
COc1nc(NCCO)nc(Nc2ccccc2F)n1 | i | i | i | i | i
CCCN1CCN(CCCNC(=O)C2CCCN(c3nc4ccc(OCC)cc4s3)C2)CC1 (stereo unspecified) | i | i | i | i | i
Cc1ccccc1NC(=O)CCN1CCN(Cc2ccccc2)CC1 | i | i | i | i | i
Cc1ccn2c(=O)nc(SCC(=O)N3CCCC3)nc2c1 | i | i | i | i | i
CCOC(=O)c1c(NC(=S)Nc2ccccc2)sc2c1CCN(CCc1ccccc1)C2 | . | i | i | . | -5*

Compound activity from PubChem.
